Measured values collected from several papers.
Protocols differ between the studies behind these lines.
Sample: Caco-2

| SMILES | concentration | time | pH | Papp A→B |
| --- | --- | --- | --- | --- |
| C[C@H]1O[C@@H](O[C@H]2[C@@H](O)C[C@H](O[C@H]3[C@@H](O)C[C@H](O[C@H]4CC[C@@]5(C)[C@H](CC[C@@H]6[C@@H]5C[C@@H](O)[C@]5(C)[C@@H](C7=CC(=O)OC7)CC[C@]65O)C4)O[C@@H]3C)O[C@@H]2C)C[C@H](O)[C@@H]1O | 10 µM | 2 h |  | 0.48 ×10⁻⁶ cm/s |
| COc1ccccc1OCCNCC(O)COc1cccc2[nH]c3ccccc3c12 (stereo not drawn) | 5 µM | 2 h |  | 4.98 ×10⁻⁶ cm/s |
| N#Cc1ccc(C[C@H](Nc2nnc(-c3ccc(F)cc3)s2)C(=O)N2CCc3ccccc32)cc1 | 100 µM | 2 h |  | 11.2 ×10⁻⁶ cm/s |
| O=C(NCc1nc(-c2ccc(C(F)(F)F)cc2)cs1)[C@H]1CCCN(C(=O)CO[C@H]2CCCNC2)C1 |  |  | pH 7.4 | 0.15 ×10⁻⁶ cm/s |
| Cc1ccc2[nH]c(=S)n(Cc3cccnc3)c(=O)c2c1 | 10 µM | 90 min | pH 7.4 | 35.4 ×10⁻⁶ cm/s |
| O=c1c(O[C@@H]2O[C@H](CO)[C@H](O)[C@H](O)[C@H]2O)c(-c2ccc(O)c(O)c2)oc2cc(O)cc(O)c12 | 200 µg/mL |  |  | 0.349 ×10⁻⁶ cm/s |
| COc1ccc(CCC(=O)c2c(O)cc(O[C@@H]3O[C@H](CO)[C@@H](O)[C@H](O)[C@H]3O[C@@H]3O[C@@H](C)[C@H](O)[C@@H](O)[C@H]3O)cc2O)cc1O | 100 µg/mL | 2 h |  | 17 ×10⁻⁶ cm/s |
| CC(=O)OCc1cc2[nH]c(=S)n(Cc3cccnc3)c(=O)c2cc1Cl | 10 µM | 90 min | pH 7.4 | 0.6 ×10⁻⁶ cm/s |
| C=CC(=O)NC1CCN(c2ncc3ncnc(Nc4ccc(Oc5ccc6c(c5)ncn6C)c(C)c4)c3n2)CC1 |  |  |  | ~6.8 ×10⁻⁶ cm/s |
| COCC(=O)N1CCC[C@H](C(=O)NCc2nc(-c3ccccc3)cs2)C1 |  |  | pH 7.4 | 52 ×10⁻⁶ cm/s |
| O=c1c2cc(Cl)ccc2[nH]c(=S)n1Cc1ccc(-c2nnn[nH]2)nc1 | 10 µM | 90 min | pH 7.4 | < 0.51 ×10⁻⁶ cm/s |
| O=C(N[C@@H](c1ccccc1)[C@H]1CCCN1)C1=CN(c2ncnc3[nH]ccc23)CCS1 | 10 µM |  | pH 6.5 | < 0.3 ×10⁻⁶ cm/s |
| CCOCC(=O)N1CCC[C@H](C(=O)NCc2nc(-c3ccc(C#N)nc3)cs2)C1 |  |  | pH 7.4 | 13 ×10⁻⁶ cm/s |
| Cc1ccc(N(c2ccc(NC(=O)CN(C)c3ccccc3N3CCCC3=O)cc2)C(C)C)cc1 |  |  |  | 1.09 ×10⁻⁶ cm/s |
| CNC(C)(C)COCC(=O)N1CCC[C@H](C(=O)NCc2nc(-c3ccc(C(F)(F)F)cc3)cs2)C1 |  |  | pH 7.4 | 0.19 ×10⁻⁶ cm/s |
| COC(=O)[C@H]1[C@H]2C[C@@H]3c4[nH]c5cc(OC)ccc5c4CCN3C[C@H]2C[C@@H](OC(=O)c2cc(OC)c(OC)c(OC)c2)[C@@H]1OC | 5 µM | 2 h |  | 0.97 ×10⁻⁶ cm/s |
| CCCCCOC(=O)Nc1nc(=O)n([C@@H]2O[C@H](C)[C@@H](O)[C@H]2O)cc1F |  | 4 h |  | 3.24 ×10⁻⁶ cm/s |
| N[C@@H](COCC(=O)N1CCC[C@H](C(=O)NCc2nc(-c3ccc(C(F)(F)F)cc3)cs2)C1)c1ccccc1 |  |  | pH 7.4 | 8.5 ×10⁻⁶ cm/s |

| SMILES | concentration | time | pH | Papp A→B |
| --- | --- | --- | --- | --- |
| C[C@@H]1O[C@@H](O[C@H]2[C@H](Oc3cc(O)c4c(c3)O[C@H](c3ccc(O)cc3)CC4=O)O[C@H](CO)[C@@H](O)[C@@H]2O)[C@H](O)[C@H](O)[C@H]1O | 100 µg/mL | 2 h |  | 21 ×10⁻⁶ cm/s |
| O=c1cc(-c2ccc(O)cc2)oc2c([C@@H]3O[C@H](CO)[C@@H](O)[C@H](O)[C@H]3O)c(O)cc(O)c12 | 100 µg/mL |  |  | 0.316 ×10⁻⁶ cm/s |
| O=C(CCc1ccc(O)cc1)c1c(O)cc(O)cc1O[C@@H]1O[C@H](CO)[C@@H](O)[C@H](O)[C@H]1O | 100 µg/mL | 2 h |  | 2.94 ×10⁻⁶ cm/s |
| CNS(=O)(=O)Cc1ccc2[nH]cc(CCN(C)C)c2c1 | 5 µM | 2 h |  | 0.36 ×10⁻⁶ cm/s |
| C[C@@H]1O[C@@H](OC[C@H]2O[C@@H](Oc3c(-c4ccc(OCCO)c(OCCO)c4)oc4cc(OCCO)cc(O)c4c3=O)[C@H](O)[C@@H](O)[C@@H]2O)[C@H](O)[C@H](O)[C@H]1O | 100 µg/mL | 2 h |  | 6.15 ×10⁻⁶ cm/s |
| C[C@@H]1O[C@@H](OC[C@H]2O[C@@H](Oc3c(-c4ccc(O)c(O)c4)oc4cc(O)cc(O)c4c3=O)[C@H](O)[C@@H](O)[C@@H]2O)[C@H](O)[C@H](O)[C@H]1O | 200 µg/mL |  |  | 0.293 ×10⁻⁶ cm/s |
| N#Cc1ccc(C[C@H](Nc2c(Nc3ccc(Br)cc3)c(=O)c2=O)C(=O)N2CCc3ccccc32)cc1 | 100 µM | 2 h |  | 2 ×10⁻⁶ cm/s |
| O=c1c2cc(Cl)ncc2[nH]c(=S)n1Cc1cccnc1 | 10 µM | 90 min | pH 7.4 | 34.6 ×10⁻⁶ cm/s |
| COc1cc(NC(=O)Cn2cc(Cl)c3cc(F)c(-c4cnn(C)c4)cc32)cc(OC)c1OC |  |  |  | 0.08 ×10⁻⁶ cm/s |
| Oc1cc(O)c2c(c1)O[C@H](c1ccc(O)c(O)c1)[C@H](O)C2 | 100 µg/mL | 2 h |  | 1.26 ×10⁻⁶ cm/s |
| N=C(N)NCCCNC(=O)[C@@H]1CCCCN1C(=O)[C@@H](CC1CCCCC1)NCC(=O)O | 5 µM | 2 h |  | 0.05 ×10⁻⁶ cm/s |
| CCONC(=O)N1CCC[C@H](C(=O)NCc2nc(-c3ccc(C#N)cc3)cs2)C1 |  |  | pH 7.4 | 6.5 ×10⁻⁶ cm/s |
| O=C(O)[C@H]1O[C@@H](Oc2cc3oc(-c4ccccc4)cc(=O)c3c(O)c2O)[C@H](O)[C@@H](O)[C@@H]1O | 100 µg/mL | 2 h |  | 10.8 ×10⁻⁶ cm/s |
| Nc1nc2c(ncn2COCCO)c(=O)[nH]1 | 5 µM | 2 h |  | 0.18 ×10⁻⁶ cm/s |
| COc1ccc([C@@H]2CC(=O)c3c(O)cc(O)cc3O2)cc1O | 100 µg/mL | 2 h |  | 3.95 ×10⁻⁶ cm/s |
| CC(C)NCC(O)COc1cccc2ccccc12 (stereo not drawn) | 5 µM | 2 h |  | 12.6 ×10⁻⁶ cm/s |
| O=c1c(-c2ccc(O)cc2)coc2cc(O)ccc12 | 100 µg/mL | 2 h |  | 27.4 ×10⁻⁶ cm/s |
| N#Cc1ccc(C[C@H](NC(=O)Nc2ccc(F)cc2)C(=O)N2CCc3ccccc32)cc1 | 100 µM | 2 h |  | 49.3 ×10⁻⁶ cm/s |
